Source: PubChem BioAssay (several laboratories)
TPT1 inhibitor: inhibitors of Candida albicans tRNA 2'-phosphotransferase TPT1. actives 0.81% (n = 300,000). inhibition, % at 5 µM. recombinant caTPT1, FP RNA substrate dephosphorylation;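 active means inhibition above the mean of all tested compounds plus 3 SD, set per screening campaign, cut at about 24% in these data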;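 further: plate controls were DMSO alone for no effect and ferristatin control at 100 nM for full effect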
CSN deneddyl inh: inhibitors of human CSN-mediated cullin deneddylation; Q92905; Purified CSN, SCF-Nedd8-OG deneddylation, fluorescence polarization; inhibition, % at 12.5 µM; actives 0.38% (n = 360,000); AID 651999;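 active means pattern-corrected inhibition above about 35%, with an unprinted fluorescence ratio check between 0.5 and 1.5, limit read from the data, passing the limit was not always enough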;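 further: 0% = enzyme with substrate and 100% = substrate without enzyme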
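Test system: purified human Csn5 enzyme expressed in HEK293T cells. Amount: 0.24 nM enzyme. Reagent: SCFSkp2-Nedd8OG substrate at 10 nM final. Schedule: 90 min incubation of compound, enzyme and substrate at room temperature. Detection: fluorescence polarization. Read-out: % inhibition of substrate cleavage by Csn5.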
HNF4A DNA FP: change in binding of human HNF4 alpha to DNA; activity change, % at 10 µM; AID 1224865; actives 0.3% (n = 360,000); HNF4a-FITC DNA binding, fluorescence polarization, 1 h; in the data active means activity change above about 30%, passing the limit was not always enough
Target sequence (P41235 whole entry, looked up): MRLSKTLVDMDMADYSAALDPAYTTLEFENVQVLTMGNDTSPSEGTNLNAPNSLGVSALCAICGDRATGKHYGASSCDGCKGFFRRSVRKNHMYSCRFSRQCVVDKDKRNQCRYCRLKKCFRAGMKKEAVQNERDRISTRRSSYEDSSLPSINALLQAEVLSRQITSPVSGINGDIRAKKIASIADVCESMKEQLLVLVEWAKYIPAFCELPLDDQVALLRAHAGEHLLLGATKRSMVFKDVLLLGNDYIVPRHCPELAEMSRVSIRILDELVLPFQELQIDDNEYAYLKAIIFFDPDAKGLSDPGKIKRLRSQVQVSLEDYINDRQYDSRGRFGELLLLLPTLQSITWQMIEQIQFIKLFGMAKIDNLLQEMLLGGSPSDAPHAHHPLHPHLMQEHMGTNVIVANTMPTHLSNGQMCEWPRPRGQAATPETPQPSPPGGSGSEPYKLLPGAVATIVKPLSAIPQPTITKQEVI
SUMO HTRF inh: inhibitors of human SUMOylation (UBC9); P63279; HTRF SUMOylation assay, SAE1/SAE2 + UBC9, in vitro; inhibition, % at 35 µM; actives 0.36% (n = 290,000); AID 2006; in the data active means inhibition above about 50%, passing the limit was not always enough
Rpn11 block: blocks the human proteasome subunit Rpn11; O00487; human 26S proteasome, Ub4-pepOG fluorescence polarization; 20S core pre-blocked with epoxomicin; calls only at 20 µM; actives 0.59% (n = 360,000); AID 588493;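 active means inhibition at 20 µM, scaled to each plate's controls, above about 33%, limit read from the data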
SENP1 inh: blocks the human SENP1 SUMO protease catalytic domain | inhibition, % at 10 µM | AID 624204 | actives 0.21% (n = 360,000) | recombinant SENP1 catalytic domain, CyPet-SUMO1-YPet FRET cleavage | Q9P0U3;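 active means inhibition at least 30% at 10 µM, raw YFP signal under a set limit, fluorescence ratio 0.5 to 1.5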;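 further: 0% = enzyme with DMSO and 100% = no enzyme wells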
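System: Recombinant human SENP1 catalytic domain, His6-tagged | Incubation: Enzyme reaction for 50 min at room temperature, dark | Medium: Tris pH 8 with BME, BSA, NP40 and catalase | Also added: 25 nM SUMO1 FRET substrate | Compound: 10 µM single point, 0.5% DMSO | Measured by: FRET fluorescence in CFP and YFP emission channels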
Numbers without * were called inactive; i = inactive; . = no result given; + = active, no number. Compounds with a hit are over-represented: about 1.8% of the library has one in this group of screens.

SMILES | TPT1 inhibitor | CSN deneddyl inh | HNF4A DNA FP | SUMO HTRF inh | Rpn11 block | SENP1 inh
CCc1nn(CC(=O)NC(C)CCc2ccccc2)c(=O)c2cc3cc(F)ccc3n12 (stereo not given) | -5.0 | -0.5 | 1.8 | 51.0* | i | 1.6
CCc1cc2c(=O)c(Oc3ccccc3F)c(C)oc2c(CN(C)C)c1O | 4.0 | -1.5 | 0.4 | 63.5* | i | -1.7
COc1cc(/C=C2/N=C(c3ccccc3)OC2=O)c(F)cc1OCc1ccccc1 | -0.5 | 5.0 | -4.1 | . | i | -59.2
COc1ccc(C(=O)Nc2nc(-c3cccs3)cs2)cc1 | 1.1 | 5.0 | -0.4 | 0.2 | i | -1.4
Cc1cc(C(=O)N/N=C/c2cc(Br)ccc2OC(=O)c2ccc(Br)cc2)n[nH]1 | 0.8 | . | . | 67.1* | . | .
COc1ccc(-c2cnc3c(NC(C)=O)cc(-c4ccsc4)cn23)cc1OC | . | 27.5 | 17.4 | . | + | -24.8
CCOC(=O)Cn1c2ccc(OC)cc2c2nc3ccccc3nc21 | -2.2 | -9.7 | -24.7 | 53.9* | i | 61.8
O=C1NC(=O)/C(=C\c2ccc(OCc3cnc(Cl)s3)cc2)S1 | -0.2 | 37.3* | -5.8 | 13.4 | i | 0.7
O=C(O)C1C2C=CC(O2)C1C(=O)NCCC1=CCCCC1 (stereo not given) | 0.9 | 11.8 | -15.4 | 13.6 | i | -113.9
N#Cc1cc2ccccc2nc1SCC(=O)Nc1ccccc1N1CCOCC1 | 4.7 | 12.0 | -4.8 | 17.8 | i | 9.3
O=c1c2ccccc2nc(/C=C/c2cccnc2)n1Cc1ccccc1 | . | 2.6 | -3.5 | 81.8* | i | -1.5
O=C(O)C1=CC(=C(c2ccc(O)c(C(=O)O)c2)c2ccc(O)c(C(=O)O)c2)C=CC1=O | 101.3* | . | . | . | . | .
O=C(c1ccccc1)C1Oc2ccccc2C2CC(c3cccs3)=NN12 (stereo not given) | -3.2 | 3.8 | 3.2 | 2.4 | i | -3.9
COc1ccc(/C=N/NC(=O)c2ccc(COCC(F)(F)C(F)F)cc2)cc1 | 2.4 | -2.4 | 1.5 | 13.1 | i | 2.7
Cc1c(N=Nc2c(-c3ccc([N+](=O)[O-])cc3)[nH]n(C(N)=S)c2=O)cccc1[N+](=O)[O-] | . | 6.5 | -28.0 | 69.4* | i | 3.6
CCCn1c(NC(=O)c2ccco2)nc2ccccc21 | -1.7 | 0.8 | -3.5 | 6.2 | i | 2.3
CCOC(=O)/C=c1\s/c(=C\c2ccc3cc(OC)ccc3c2)c(=O)n1CC(=O)NCc1ccc2c(c1)OCO2 | 1.7 | 59.8* | 64.2 | 18.4 | . | -24.6
Cc1c(Cc2ccccc2)sc(N)c1C(N)=O | 10.5 | . | . | -1.2 | . | .
Cc1ccccc1/C=N/Nc1ccc(Cl)nn1 | -1.7 | -0.5 | -1.5 | 35.4 | i | -1.9
CCOC(=O)C(=O)C1=CN(Cc2ccccc2)C=C(C#N)C1 | -9.3 | -4.3 | -1.1 | 5.2 | i | -37.3
COc1ccccc1C(=O)Nc1sc2c(c1C(=O)NCc1ccco1)CCCC2 | -2.1 | -0.2 | -0.4 | 60.9* | i | -9.8
COc1ccc(S(=O)(=O)NCc2cccnc2)cc1Br | 0.1 | -1.5 | 129.4* | -10.0 | i | 1.1
COc1ccccc1N1CCN(Cc2ccc(O)c3ncccc23)CC1 | -2.7 | -1.1 | -1.0 | -25.6 | i | -3.5
O=C(O)c1ccccc1C1=Nc2ccc(O)cc2Oc2cc(O)ccc21 | -94.2 | -81.9 | -89.2 | 3.1 | i | 59.1*
CCc1cc[n+](C2=C([O-])c3ccccc3C(=O)/C2=N\S(=O)(=O)c2cccs2)cc1 | -2.4 | -1.5 | -1.7 | 59.2* | i | 9.3
CCOc1cccc2cc(C(=O)NCc3ccccc3Cl)c(=O)oc12 | 3.6 | 3.1 | -2.2 | 15.3 | i | 1.5
Cc1c(C(=O)Nc2ccc(F)cc2)cn2c(nc3ccccc32)c1C#N | 4.5 | 5.3 | 4.6 | 53.0* | i | -36.5
CCN(CC)CC(=O)n1c2c(c3ccccc31)CCCC2 | 3.2 | 1.0 | -0.2 | 22.6 | i | -0.8
CC1=NN(c2ccc(Cl)c(C(=O)O)c2)C(=O)C1 | -2.3 | 7.8 | -13.2 | 90.1* | i | 2.5
Cc1cc(Cl)ccc1NC(=O)CSc1nnc(Cc2cccs2)n1Cc1ccco1 | 4.4 | -0.9 | 41.8* | 11.3 | i | -20.6
